Data from ChEMBL document CHEMBL3272292, “2-(2-Aminoethylamino)-1,2-diphenylethanol derivatives, a new class of topical antiinflammatory agents” (1977).

Key:
Assay type in all cases: functional
Rattus norvegicus [1] = assay: Antiinflammatory activity in immature rat assessed as inhibition of cantharidin-induced inflammation at 888 ug administered topically to outer surface of ear after 72 hrs relative to control
Method in brief: (§1)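 Test compounds applied topically to outer ear surface together with cantharidin, groups of 8-10 immature rats (50-60 g). Controls: vehicle-only group and cantharidin-only group. […] Significance vs irritant group by Student's t test or Fieller's theorem.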

Rattus norvegicus [2] = assay: Antiinflammatory activity in immature rat assessed as inhibition of cantharidin-induced inflammation at 924 ug administered topically to outer surface of ear after 72 hrs relative to control; method in brief: as §1
Rattus norvegicus [3] = assay: Antiinflammatory activity in immature rat assessed as inhibition of cantharidin-induced inflammation at 200 ug administered topically to outer surface of ear after 72 hrs relative to control; method in brief: as §1
Rattus norvegicus [4] = assay: Antiinflammatory activity in immature rat assessed as inhibition of cantharidin-induced inflammation at 100 ug administered topically to outer surface of ear after 72 hrs relative to control; method in brief: as §1
Rattus norvegicus [5] = assay: Antiinflammatory activity in immature rat assessed as inhibition of cantharidin-induced inflammation at 800 ug administered topically to outer surface of ear after 72 hrs relative to control; method in brief: as §1
Rattus norvegicus [6] = assay: Antiinflammatory activity in immature rat assessed as inhibition of cantharidin-induced inflammation at 400 ug administered topically to outer surface of ear after 72 hrs relative to control; method in brief: as §1
Rattus norvegicus [7] = assay: Antiinflammatory activity in immature rat assessed as inhibition of cantharidin-induced inflammation at 50 ug administered topically to outer surface of ear after 72 hrs relative to control; method in brief: as §1
Rattus norvegicus [8] = assay: Antiinflammatory activity in rat assessed as reduction in dry ganuloma tissue surrounding implanted cotton pellet at 1000 ug per pellet after 72 hrs relative to control; parameters: scale not given: the % may be the effect or the level left
Method in brief: (§2)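 Compound dissolved in ethanol, applied to cotton pellets and dried at room temperature. Two pellets implanted sc per rat, ten rats per dose group. Pellets removed at autopsy 72 h later. Activity read as reduction in dry granuloma tissue around pellets vs control group. Significance by Student's t test or Fieller's theorem.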

Rattus norvegicus [9] = assay: Antiinflammatory activity in rat assessed as reduction in dry ganuloma tissue surrounding implanted cotton pellet at 2000 ug per pellet after 72 hrs relative to control; parameters: scale not given: the % may be the effect or the level left; method in brief: as §2
Rattus norvegicus [10] = assay: Antiinflammatory activity in rat assessed as reduction in dry ganuloma tissue surrounding implanted cotton pellet at 4000 ug per pellet after 72 hrs relative to control; parameters: scale not given: the % may be the effect or the level left; method in brief: as §2
Rattus norvegicus [11] = assay: Antiinflammatory activity in rat assessed as reduction in dry ganuloma tissue surrounding implanted cotton pellet at 8000 ug per pellet after 72 hrs relative to control; parameters: scale not given: the % may be the effect or the level left; method in brief: as §2
Rattus norvegicus [12] = assay: Antiinflammatory activity in immature rat assessed as inhibition of cantharidin-induced inflammation at 80 ug administered topically to outer surface of ear after 72 hrs relative to control; method in brief: as §1
Rattus norvegicus [13] = assay: Antiinflammatory activity in rat assessed as reduction in dry ganuloma tissue surrounding implanted cotton pellet at 80 ug per pellet after 72 hrs relative to control; parameters: scale not given: the % may be the effect or the level left; method in brief: as §2
Rattus norvegicus [14] = assay: Antiinflammatory activity in immature rat assessed as inhibition of cantharidin-induced inflammation at 40 ug administered topically to outer surface of ear after 72 hrs relative to control; method in brief: as §1
Rattus norvegicus [15] = assay: Antiinflammatory activity in immature rat assessed as inhibition of cantharidin-induced inflammation at 20 ug administered topically to outer surface of ear after 72 hrs relative to control; method in brief: as §1
Rattus norvegicus [16] = assay: Antiinflammatory activity in rat assessed as reduction in dry ganuloma tissue surrounding implanted cotton pellet at 40 ug per pellet after 72 hrs relative to control; parameters: scale not given: the % may be the effect or the level left; method in brief: as §2
Rattus norvegicus [17] = assay: Antiinflammatory activity in immature rat assessed as inhibition of cantharidin-induced inflammation at 5 ug administered topically to outer surface of ear after 72 hrs relative to control; method in brief: as §1
Rattus norvegicus [18] = assay: Antiinflammatory activity in rat assessed as reduction in dry ganuloma tissue surrounding implanted cotton pellet at 20 ug per pellet after 72 hrs relative to control; parameters: scale not given: the % may be the effect or the level left; method in brief: as §2
Rattus norvegicus [19] = assay: Antiinflammatory activity in immature rat assessed as inhibition of cantharidin-induced inflammation at 10 ug administered topically to outer surface of ear after 72 hrs relative to control; method in brief: as §1
Rattus norvegicus [20] = assay: Antiinflammatory activity in rat assessed as reduction in dry ganuloma tissue surrounding implanted cotton pellet at 10 ug per pellet after 72 hrs relative to control; parameters: scale not given: the % may be the effect or the level left; method in brief: as §2

## CC12C(=O)N(CCNC(c3ccccc3)C(O)c3ccccc3)C(=O)C1(C)C1CCC2O1 (stereo not drawn)
Rattus norvegicus [1]
  inhibition (INH): 0%

## CC1(C(=O)O)C2CCC(O2)C1(C)C(=O)NCCNC(c1ccccc1)C(O)c1ccccc1 (stereo not drawn)
Rattus norvegicus [2]
  inhibition (INH): 67%

## O[C@@H](c1ccccc1)[C@@H](NCCN[C@@H](c1ccccc1)[C@@H](O)c1ccccc1)c1ccccc1
Rattus norvegicus [3]
  inhibition (INH): 17%
Rattus norvegicus [4]
  inhibition (INH): 0%
Rattus norvegicus [5]
  inhibition (INH): 0%
Rattus norvegicus [6]
  inhibition (INH): 5%
Rattus norvegicus [7]
  inhibition (INH): 14%

## NCCN[C@@H](c1ccccc1)[C@@H](O)c1ccccc1 (racemic)
Rattus norvegicus [3]
  inhibition (INH): 46%
Rattus norvegicus [8]
  Activity: 19%
Rattus norvegicus [4]
  inhibition (INH): 19%
Rattus norvegicus [9]
  Activity: 28%
Rattus norvegicus [5]
  inhibition (INH): 88%
Rattus norvegicus [6]
  inhibition (INH): 72%
Rattus norvegicus [10]
  Activity: 44%
Rattus norvegicus [7]
  inhibition (INH): 19%
Rattus norvegicus [11]
  Activity: 49%

## NCCN[C@@H](c1ccccc1)[C@H](O)c1ccccc1 (racemic)
Rattus norvegicus [3]
  inhibition (INH): 9%
Rattus norvegicus [4]
  inhibition (INH): 7%
Rattus norvegicus [5]
  inhibition (INH): 88%
Rattus norvegicus [6]
  inhibition (INH): 56%

## CN(C)CCN[C@@H](c1ccccc1)[C@@H](O)c1ccccc1 (racemic)
Rattus norvegicus [3]
  inhibition (INH): 8%
Rattus norvegicus [4]
  inhibition (INH): 0%
Rattus norvegicus [5]
  inhibition (INH): 0%
Rattus norvegicus [6]
  inhibition (INH): 0%
Rattus norvegicus [7]
  inhibition (INH): 0%

## NCCN[C@@H](c1ccccc1)[C@@H](O)c1ccc(Cl)cc1 (racemic)
Rattus norvegicus [3]
  inhibition (INH): 35%
Rattus norvegicus [4]
  inhibition (INH): 23%
Rattus norvegicus [5]
  inhibition (INH): 90%
Rattus norvegicus [6]
  inhibition (INH): 64%
Rattus norvegicus [7]
  inhibition (INH): 20%

## NCCN[C@@H](c1ccc(Cl)cc1)[C@@H](O)c1ccccc1 (racemic)
Rattus norvegicus [3]
  inhibition (INH): 12%
Rattus norvegicus [4]
  inhibition (INH): 0%
Rattus norvegicus [5]
  inhibition (INH): 89%
Rattus norvegicus [6]
  inhibition (INH): 35%
Rattus norvegicus [7]
  inhibition (INH): 3%

## NCCCN[C@@H](c1ccccc1)[C@@H](O)c1ccccc1 (racemic)
Rattus norvegicus [3]
  inhibition (INH): 21%
Rattus norvegicus [4]
  inhibition (INH): 8%
Rattus norvegicus [5]
  inhibition (INH): 51%
Rattus norvegicus [6]
  inhibition (INH): 29%
Rattus norvegicus [7]
  inhibition (INH): 0%

## CC(=O)NCCN(C(C)=O)[C@@H](c1ccccc1)[C@@H](O)c1ccccc1 (racemic)
Rattus norvegicus [3]
  inhibition (INH): 9%
Rattus norvegicus [4]
  inhibition (INH): 11%
Rattus norvegicus [5]
  inhibition (INH): 40%
Rattus norvegicus [6]
  inhibition (INH): 0%
Rattus norvegicus [7]
  inhibition (INH): 0%

## CC(=O)NCCN[C@@H](c1ccccc1)[C@@H](O)c1ccccc1 (racemic)
Rattus norvegicus [3]
  inhibition (INH): 0%
Rattus norvegicus [4]
  inhibition (INH): 3%
Rattus norvegicus [5]
  inhibition (INH): 5%
Rattus norvegicus [6]
  inhibition (INH): 3%
Rattus norvegicus [7]
  inhibition (INH): 0%

## CC(=O)NCCN(C(C)=O)[C@@H](c1ccccc1)[C@@H](OC(C)=O)c1ccccc1 (racemic)
Rattus norvegicus [3]
  inhibition (INH): 7%
Rattus norvegicus [4]
  inhibition (INH): 13%
Rattus norvegicus [5]
  inhibition (INH): 0%
Rattus norvegicus [6]
  inhibition (INH): 13%
Rattus norvegicus [7]
  inhibition (INH): 6%

## NCCN[C@@H](c1ccc(Cl)cc1)[C@@H](O)c1ccc(Cl)cc1 (racemic)
Rattus norvegicus [3]
  inhibition (INH): 16%
Rattus norvegicus [4]
  inhibition (INH): 10%
Rattus norvegicus [5]
  inhibition (INH): 17%
Rattus norvegicus [6]
  inhibition (INH): 15%
Rattus norvegicus [7]
  inhibition (INH): 16%

## Cc1ccc([C@H](O)[C@@H](NCCN)c2ccccc2)cc1 (racemic)
Rattus norvegicus [3]
  inhibition (INH): 5%
Rattus norvegicus [4]
  inhibition (INH): 9%
Rattus norvegicus [5]
  inhibition (INH): 68%
Rattus norvegicus [6]
  inhibition (INH): 53%
Rattus norvegicus [7]
  inhibition (INH): 12%

## CN(C)CCCN[C@@H](c1ccccc1)[C@@H](O)c1ccccc1 (racemic)
Rattus norvegicus [3]
  inhibition (INH): 16%
Rattus norvegicus [4]
  inhibition (INH): 0%
Rattus norvegicus [5]
  inhibition (INH): 32%
Rattus norvegicus [6]
  inhibition (INH): 9%
Rattus norvegicus [7]
  inhibition (INH): 9%

## NCCCCN[C@@H](c1ccccc1)[C@@H](O)c1ccccc1 (racemic)
Rattus norvegicus [3]
  inhibition (INH): 37%
Rattus norvegicus [4]
  inhibition (INH): 5%
Rattus norvegicus [5]
  inhibition (INH): 87%
Rattus norvegicus [6]
  inhibition (INH): 54%
Rattus norvegicus [7]
  inhibition (INH): 10%

## CNCCN[C@@H](c1ccccc1)[C@@H](O)c1ccccc1 (racemic)
Rattus norvegicus [3]
  inhibition (INH): 20%
Rattus norvegicus [4]
  inhibition (INH): 20%
Rattus norvegicus [5]
  inhibition (INH): 26%
Rattus norvegicus [6]
  inhibition (INH): 6%
Rattus norvegicus [7]
  inhibition (INH): 15%

## CN(CCN)[C@@H](c1ccccc1)[C@@H](O)c1ccccc1 (racemic)
Rattus norvegicus [3]
  inhibition (INH): 1%
Rattus norvegicus [4]
  inhibition (INH): 8%
Rattus norvegicus [5]
  inhibition (INH): 41%
Rattus norvegicus [6]
  inhibition (INH): 11%
Rattus norvegicus [7]
  inhibition (INH): 0%

## CC(C)=NCCN[C@@H](c1ccccc1)[C@@H](O)c1ccccc1 (relative stereo)
Rattus norvegicus [3]
  inhibition (INH): 10%
Rattus norvegicus [4]
  inhibition (INH): 13%
Rattus norvegicus [5]
  inhibition (INH): 87%
Rattus norvegicus [6]
  inhibition (INH): 59%
Rattus norvegicus [7]
  inhibition (INH): 14%

## NCCNC(c1ccccc1)C(O)c1ccccc1 (single isomer, unassigned; (+))
Rattus norvegicus [3]
  inhibition (INH): 0%
Rattus norvegicus [4]
  inhibition (INH): 2%
Rattus norvegicus [5]
  inhibition (INH): 96%
Rattus norvegicus [6]
  inhibition (INH): 29%

## NCCNC(c1ccccc1)C(O)c1ccccc1 (stereo in doubt; 8a)
Rattus norvegicus [3]
  inhibition (INH): 19%
Rattus norvegicus [4]
  inhibition (INH): 1%
Rattus norvegicus [5]
  inhibition (INH): 87%
Rattus norvegicus [6]
  inhibition (INH): 51%
Rattus norvegicus [7]
  inhibition (INH): 7%

## C[C@@H]1C[C@H]2[C@@H]3CCC4=CC(=O)C=C[C@]4(C)[C@@]3(F)[C@@H](O)C[C@]2(C)[C@@]1(O)C(=O)CO [DEXAMETHASONE]
Rattus norvegicus [12]
  inhibition (INH): 76%
Rattus norvegicus [13]
  Activity: 49%
Rattus norvegicus [14]
  inhibition (INH): 53%
Rattus norvegicus [15]
  inhibition (INH): 30%
Rattus norvegicus [16]
  Activity: 34%
Rattus norvegicus [17]
  inhibition (INH): 17%
Rattus norvegicus [18]
  Activity: 28%
Rattus norvegicus [19]
  inhibition (INH): 25%
Rattus norvegicus [20]
  Activity: 16%
